Results: ChEMBL document CHEMBL1157083, “Characterization of tamulamides A and B, polyethers isolated from the marine dinoflagellate Karenia brevis” (J Nat Prod, 2010)

Tests used:
Ovis aries [1] = experiment: Bronchoconstriction in sheep asthma model assessed as pulmonary airflow resistance at 10 pg/ml administered through aerosol for 20 breaths by pneumotachography relative to control; type: functional
[2] = Displacement of [3H]PbTx-3 from rat brain synaptosome voltage-sensitive sodium channel site 5 after 1 hr by rapid filtration based scintillation counting; type: tissue-based
Procedure, shortened: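 Rat brain synaptosomes (0.1 mg protein/mL final) were incubated on ice for at least 1 h with about 1.5 nM [3H]-PbTx-3 and competitor (0 to 10 μM). Buffer was HEPES/choline chloride medium, pH 7.4, with 1 mg/mL BSA. Bound label was filtered and counted by scintillation. Apparent Ki came from one-site competition fits, with ≥3 experiments each run in duplicate or triplicate.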

Gambusia affinis [3] = experiment: Toxicity in mosquito fish assessed as time required for mortality at 200 nM; type: organism-based; details: in vivo, 0.2 µM
Procedure, shortened: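 Fish received 0.2 mL of test solution or an EtOH vehicle in tank water, giving 25-200 nM final. Five fish were used per concentration. Fish were watched for 24 h or until death. Time of death in minutes is given as mean ± S.E.M., compared by t-test.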

Ovis aries [4] = experiment: Bronchoconstriction in sheep 1988 asthma model assessed as pulmonary airflow resistance at 10 pg/ml administered through aerosol for 20 breaths by pneumotachography relative to control; type: functional
Gambusia affinis [5] = experiment: Toxicity in mosquito fish at 25 to 200 nM up to 24 hrs; type: organism-based; details: in vivo, 0.2 µM
Procedure, shortened: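 Fish each received 0.2 mL test solution or EtOH vehicle (0.2 mL), giving final water concentrations of 0, 25, 50, 100 or 200 nM. PbTx-2 positive control at 200 nM. Five fish per concentration. Monitored for 24 hours or until death; time of death as mean ± S.E.M., two-way Student's t-test.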

Ovis aries [6] = experiment: Bronchoconstriction in sheep 2297 asthma model assessed as pulmonary airflow resistance at 10 pg/ml administered through aerosol for 20 breaths by pneumotachography relative to control; type: functional
Ovis aries [7] = experiment: Bronchoconstriction in sheep 2164 asthma model assessed as pulmonary airflow resistance at 10 pg/ml administered through aerosol for 20 breaths by pneumotachography relative to control; type: functional
Ovis aries [8] = experiment: Bronchoconstriction in sheep 2263 asthma model assessed as pulmonary airflow resistance at 10 pg/ml administered through aerosol for 20 breaths by pneumotachography relative to control; type: functional

C=C(COC(=O)c1ccc2ccccc2c1)C[C@@H]1C[C@H](O)[C@]2(C)O[C@@H]3C[C@@H]4O[C@@H]5C[C@]6(C)O[C@]7(C)CC[C@@H]8O[C@@H]9C[C@]%10(C)O[C@@H]%11C(C)=CC(=O)O[C@H]%11C[C@H]%10O[C@H]9C[C@@H](C)[C@H]8O[C@H]7C[C@H]6O[C@@]5(C)C/C=C\[C@H]4O[C@H]3C[C@H]2O1
Activity (Ovis aries [1]): 0%

C=C/C=C\CC[C@H]1O[C@H]2CC[C@@]3(C)O[C@H]4[C@@H](O)C[C@@]5(C)O[C@@H](CC/C=C(C)/C(C)=C/C=O)[C@@H](C)C[C@H]5O[C@@H]4C[C@@H]3O[C@@H]2CC[C@@]1(C)O [BREVENAL]
Ki [2]: 0.17 µM | Activity (Ovis aries [1]): 4%

C=C(C=O)C[C@@H]1C[C@H](O)[C@]2(C)O[C@@H]3C[C@@H]4O[C@@H]5C[C@]6(C)O[C@]7(C)CC[C@@H]8O[C@@H]9C[C@]%10(C)O[C@@H]%11C(C)=CC(=O)O[C@H]%11C[C@H]%10O[C@H]9C[C@@H](C)[C@H]8O[C@H]7C[C@H]6O[C@@]5(C)C/C=C\[C@H]4O[C@H]3C[C@H]2O1 [BREVETOXIN B]
Ki [2]: 0.0012 µM | Activity (Ovis aries [1]): 226% | Activity (Gambusia affinis [3]): Toxic

CC(=O)NC[C@@H]1O[C@@H]2C[C@]3(C)O[C@@H]4C=C[C@@H]5O[C@@H]6C=C[C@@H]7O[C@H](/C=C/C=C/C=O)C=C[C@H]7O[C@H]6C[C@H]5O[C@@]4(C)C[C@H]3O[C@H]2C[C@H]1O [TAMULAMIDE A]
Ki [2]: 2.5 µM | Activity (Ovis aries [4]): 39% | Activity (Gambusia affinis [5]): Non-toxic | Activity (Ovis aries [6]): 34% | Activity (Ovis aries [7]): 43% | Activity (Ovis aries [8]): 42%

CC(=O)NC[C@@H]1O[C@@H]2C[C@]3(C)O[C@@H]4C=C[C@@H]5O[C@@H]6C=C[C@@H]7O[C@H](/C=C/C=C/C=O)C=C[C@H]7O[C@H]6C[C@H]5O[C@H]4C[C@H]3O[C@H]2C[C@H]1O [TAMULAMIDE B]
Ki [2]: 0.21 µM | Activity (Ovis aries [4]): 36% | Activity (Gambusia affinis [5]): Non-toxic | Activity (Ovis aries [6]): 33% | Activity (Ovis aries [7]): 34% | Activity (Ovis aries [8]): 37%
